Measured values as given in ChEMBL document CHEMBL2413033, “Design and synthesis of novel series of 5-HT6 receptor ligands having indole, a central aromatic core and 1-amino-4 methyl piperazine as a positive ionizable group” (Bioorg Med Chem, 2013).

How the values were obtained:
Format in all cases: functional, cell-based
[1] = target: 5-hydroxytryptamine receptor 7 (Homo sapiens) (UniProt P34969); assay: Antagonist activity at human recombinant 5HT7 receptor expressed in HEK293 cells assessed as inhibition of 5HT-induced cAMP accumulation at 10 uM pretreated for 10 mins before 5HT addition measured after 1 hr relative to control
Chain of 5-hydroxytryptamine receptor 7 (Homo sapiens) (P34969 whole entry): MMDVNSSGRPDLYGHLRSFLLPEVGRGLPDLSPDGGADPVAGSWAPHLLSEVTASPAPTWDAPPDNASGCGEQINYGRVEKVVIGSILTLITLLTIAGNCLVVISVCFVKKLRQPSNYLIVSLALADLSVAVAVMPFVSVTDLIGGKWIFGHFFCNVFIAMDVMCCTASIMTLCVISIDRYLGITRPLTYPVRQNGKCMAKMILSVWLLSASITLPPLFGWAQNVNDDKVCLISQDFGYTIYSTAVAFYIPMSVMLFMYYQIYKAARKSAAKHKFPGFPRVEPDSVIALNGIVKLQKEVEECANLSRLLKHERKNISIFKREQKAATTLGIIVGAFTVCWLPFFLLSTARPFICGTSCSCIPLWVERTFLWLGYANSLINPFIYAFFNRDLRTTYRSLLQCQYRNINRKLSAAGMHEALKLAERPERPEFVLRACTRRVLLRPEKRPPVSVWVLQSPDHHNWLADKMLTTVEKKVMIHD
Summary of the method: (§1)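 Cells kept at 37 °C under 5% CO2/95% air were suspended in PBS with 2 mM IBMX. They were pretreated with compound (or not) for 10 min, then stimulated with 5-HT for 30 min. HTRF cAMP detection used d2-labelled cAMP and cryptate-labelled anti-cAMP antibody, 1 h at room temperature. Read-out was excitation 314 nm, emission 668 and 620 nm. Results are percent inhibition versus untreated controls.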

[2] = target: 5-hydroxytryptamine receptor 4 (Homo sapiens) (UniProt Q13639); assay: Antagonist activity at human recombinant 5HT4 receptor expressed in HEK293 cells assessed as inhibition of 5HT-induced cAMP accumulation at 10 uM pretreated for 10 mins before 5HT addition measured after 1 hr relative to control; summary of the method: as §1
Chain of 5-hydroxytryptamine receptor 4 (Homo sapiens) (Q13639 whole entry): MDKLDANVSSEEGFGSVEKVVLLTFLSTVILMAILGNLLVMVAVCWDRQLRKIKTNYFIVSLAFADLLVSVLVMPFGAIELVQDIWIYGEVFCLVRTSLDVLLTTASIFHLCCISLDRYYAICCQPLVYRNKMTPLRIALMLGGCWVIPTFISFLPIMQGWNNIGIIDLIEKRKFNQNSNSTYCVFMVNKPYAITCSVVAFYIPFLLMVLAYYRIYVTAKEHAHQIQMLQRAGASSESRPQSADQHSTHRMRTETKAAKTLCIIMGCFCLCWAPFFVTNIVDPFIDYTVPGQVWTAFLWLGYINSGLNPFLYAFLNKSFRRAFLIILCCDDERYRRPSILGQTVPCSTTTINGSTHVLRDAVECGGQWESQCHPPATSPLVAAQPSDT

[3] = target: T1, 5-hydroxytryptamine receptor 6 (Homo sapiens, UniProt P50406); assay: Antagonist activity at human recombinant 5HT6 receptor expressed in HEK293 cells assessed as inhibition of 5HT-induced cAMP accumulation pretreated for 10 mins before 5HT addition measured after 1 hr; summary of the method: as §1
T1 sequence (P50406 whole entry): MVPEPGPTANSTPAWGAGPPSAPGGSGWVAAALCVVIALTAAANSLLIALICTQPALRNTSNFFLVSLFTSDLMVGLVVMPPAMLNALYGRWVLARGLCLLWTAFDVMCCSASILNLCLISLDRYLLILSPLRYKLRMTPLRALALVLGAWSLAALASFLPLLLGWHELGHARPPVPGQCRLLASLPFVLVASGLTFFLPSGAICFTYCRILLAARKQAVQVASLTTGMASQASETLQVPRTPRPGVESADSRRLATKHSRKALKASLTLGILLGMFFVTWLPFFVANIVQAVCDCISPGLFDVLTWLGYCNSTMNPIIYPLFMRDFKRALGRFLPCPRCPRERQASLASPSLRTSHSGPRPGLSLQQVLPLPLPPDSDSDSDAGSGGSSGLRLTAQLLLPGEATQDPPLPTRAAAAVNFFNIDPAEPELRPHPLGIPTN

[4] = target: T1, 5-hydroxytryptamine receptor 6; assay: Antagonist activity at human recombinant 5HT6 receptor expressed in HEK293 cells assessed as inhibition of 5HT-induced cAMP accumulation at 10 uM pretreated for 10 mins before 5HT addition measured after 1 hr relative to control; summary of the method: as §1

Row | inhibition [1] [%] | inhibition [2] [%] | IC50 [3] [µM] | inhibition [4] [%] | SMILES
1 | 42.2 | 65 | 1.4 | 85.3 | CN1CCN(/N=C/c2c(-c3ccccc3)n(S(=O)(=O)c3cccc4c(N(C)C)cccc34)c3ccccc23)CC1
2 | 34.6 | 79.9 | 1.8 | 83.5 | CN1CCN(/N=C/c2c(-c3ccccc3)n(S(=O)(=O)c3ccccc3)c3ccccc23)CC1
3 | – | – | – | 12.2 | CCc1ccc2ccccc2c1S(=O)(=O)n1c(C)c(/C=N/N2CCN(C)CC2)c2ccccc21
4 | – | – | – | 13.5 | Cc1c(/C=N/N2CCN(C)CC2)c2ccccc2n1S(=O)(=O)c1ccc(I)cc1
5 | – | – | – | 31.2 | COc1ccc(S(=O)(=O)n2c(-c3ccccc3)c(/C=N/N3CCN(C)CC3)c3ccccc32)cc1
6 | 17.1 | 92.2 | 2.04 | 78.9 | Cc1c(/C=N/N2CCN(C)CC2)c2ccccc2n1S(=O)(=O)c1ccc2ccccc2c1
7 | – | – | – | 9.5 | Cc1c(/C=N/N2CCN(C)CC2)c2ccccc2n1S(=O)(=O)c1cccc2c(N(C)C)cccc12
8 | – | – | – | 20.6 | Cc1c(C)c(S(=O)(=O)n2c(-c3ccccc3)c(/C=N/N3CCN(C)CC3)c3ccccc32)c(C)c2c1OC(C)(C)CC2
9 | 18.4 | 17.9 | 2.4 | 88.6 | COc1cc(C)c(Cl)cc1S(=O)(=O)n1c(C)c(/C=N/N2CCN(C)CC2)c2ccccc21
10 | – | – | – | 30.5 | CN1CCN(/N=C/c2c(-c3ccccc3)n(S(=O)(=O)c3ccc(Cl)cc3)c3ccccc23)CC1
11 | – | – | – | 38.7 | CN1CCN(/N=C/c2c(-c3ccccc3)n(S(=O)(=O)c3ccc(OC(F)(F)F)cc3)c3ccccc23)CC1
12 | 72.8 | 13 | 7.4 | 55.3 | COc1cc(C)c(Cl)cc1S(=O)(=O)n1c(-c2ccccc2)c(/C=N/N2CCN(C)CC2)c2ccccc21
13 | 12.3 | 83 | 4.74 | 71.7 | Cc1c(/C=N/N2CCN(C)CC2)c2ccccc2n1S(=O)(=O)c1ccc(F)cc1
14 | 46.4 | 31.1 | 3.6 | 67.4 | CN1CCN(/N=C/c2c(-c3ccccc3)n(S(=O)(=O)c3cn(C)cn3)c3ccccc23)CC1
15 | – | – | – | 36.5 | CN1CCN(/N=C/c2c(-c3ccccc3)n(S(=O)(=O)Cc3ccccc3)c3ccccc23)CC1
16 | – | – | – | 15.1 | Cc1c(/C=N/N2CCN(C)CC2)c2ccccc2n1S(=O)(=O)c1ccc(-c2ccccc2)cc1
17 | 28.5 | 37.3 | 2.9 | 74.2 | CN1CCN(/N=C/c2c(-c3ccccc3)n(S(=O)(=O)c3ccc(F)cc3)c3ccccc23)CC1

Row | inhibition [1] [%] | inhibition [2] [%] | IC50 [3] [µM] | inhibition [4] [%] | SMILES
18 | – | – | – | 0.1 | Cc1c(/C=N/N2CCN(C)CC2)c2ccccc2n1S(=O)(=O)c1ccc(-c2ccc(Cl)cc2)cc1
19 | – | – | – | 24.3 | CN1CCN(/N=C/c2c(-c3ccccc3)n(S(=O)(=O)c3ccc(I)cc3)c3ccccc23)CC1
20 | – | – | – | 21.8 | CCCCN(CCCC)c1cccc2c(S(=O)(=O)n3c(-c4ccccc4)c(/C=N/N4CCN(C)CC4)c4ccccc43)cccc12
21 | 104 | – | – | – | CC1CCN(CC[C@H]2CCCN2S(=O)(=O)c2cccc(O)c2)CC1
22 | – | – | – | 39.6 | CN1CCN(/N=C/c2c(-c3ccccc3)n(S(=O)(=O)c3ccc4ccccc4c3)c3ccccc23)CC1
23 | – | – | – | 22.4 | Cc1c(C)c(S(=O)(=O)n2c(-c3ccccc3)c(/C=N/N3CCN(C)CC3)c3ccccc32)c(C)c2c1OC(C)(C)C2
24 | – | – | – | 14.3 | CCCCc1ccc(S(=O)(=O)n2c(-c3ccccc3)c(/C=N/N3CCN(C)CC3)c3ccccc32)cc1
25 | 5 | 9.4 | 6.6 | 54 | CN1CCN(/N=C/c2c(-c3ccccc3)n(S(=O)(=O)c3cccc4ccccc34)c3ccccc23)CC1
26 | – | – | – | 35.4 | CC(C)c1ccc(S(=O)(=O)n2c(-c3ccccc3)c(/C=N/N3CCN(C)CC3)c3ccccc32)cc1
27 | – | – | – | 49.1 | Cc1ccc(S(=O)(=O)n2c(C)c(/C=N/N3CCN(C)CC3)c3ccccc32)cc1
28 | – | – | – | 52.4 | Cc1c(/C=N/N2CCN(C)CC2)c2ccccc2n1S(=O)(=O)c1ccc([N+](=O)[O-])cc1
29 | 5 | 5.8 | – | – | COc1ccc(NS(=O)(=O)c2ccc(I)cc2)cc1N1CCN(C)CC1
30 | – | – | – | 33.2 | Cc1ccc(S(=O)(=O)n2c(-c3ccccc3)c(/C=N/N3CCN(C)CC3)c3ccccc32)cc1
31 | – | – | – | 27.2 | Cc1c(/C=N/N2CCN(C)CC2)c2ccccc2n1S(=O)(=O)c1ccc(Cl)c2nonc12
32 | – | – | – | 16.1 | Cc1c(/C=N/N2CCN(C)CC2)c2ccccc2n1S(=O)(=O)c1ccc(/N=N/c2ccc(N(C)C)cc2)cc1
33 | – | – | – | 44.6 | CCCCN(CCCC)c1cccc2c(S(=O)(=O)n3c(C)c(/C=N/N4CCN(C)CC4)c4ccccc43)cccc12
